Laboratory results published in paper PMC11608545 (International Journal of Nanomedicine, 2024).
≈ marks a conversion by molar mass, not a printed value.

Columns and labels:
A-549 = test: Antiproliferative activity, SRB assay; format: cell-based, human; conditions: for calculated selectivity index SI: IC50 MCF-10A / IC50 A-549
MCF-10A = test: cells; format: cell-based, human
MCF-7 = test: Antiproliferative activity, SRB assay; format: cell-based, human; conditions: for calculated selectivity index SI: IC50 MCF-10A / IC50 MCF-7
MDA-MB-468 = test: Antiproliferative activity, SRB assay; format: cell-based, human; conditions: for IC50: MDA-MB-468, 72 h; for calculated selectivity index SI: IC50 MCF-10A / IC50 MDA-MB-468
MV4-11 = test: Antiproliferative activity, MTT assay; format: cell-based, human; conditions: for IC50: MV4-11, 72 h; for calculated selectivity index SI: IC50 MCF-10A / IC50 MV4-11
PC-3 = test: Antiproliferative activity, SRB assay; format: cell-based, human; conditions: for calculated selectivity index SI: IC50 MCF-10A / IC50 PC3
[1] = background statement, no reference given, cited from earlier work
MV4-11 cells [2] = test: Cell cycle analysis; format: cell-based, human; conditions: MV4-11, 72 h, 1.5 × IC50
[3] = test system: caspase-3/7 in MDA-MB-468 cells; test: Caspase-3/7 activity determination; format: cell-based, human; conditions: MDA-MB-468, 24 h or 72 h, 1.5 × IC50
MDA-MB-468 cells = test: Cell cycle analysis; format: cell-based, human; conditions: MDA-MB-468, 72 h, 1.5 × IC50
[4] = test system: caspase-3/7 in MV4-11 cells; test: Caspase-3/7 activity determination; format: cell-based, human; conditions: MV4-11, 24 h or 72 h, 1.5 × IC50
MV4-11 cells [5] = test: Apoptosis determination by Annexin V staining; format: cell-based, human; conditions: MV4-11, 1.5 × IC50
[6] = test system: selected cancer cell lines (MV4-11, A549, PC-3, MDA-MB-468, MCF-7); test: Antiproliferative activity, all studied cancer cell lines together; format: cell-based, human; conditions: read-out: IC50 values, range over all studied cancer cell lines; 72 h
Summary of the method: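 Cells were seeded 24 h before treatment at 0.5×10^4 (A549), 0.75×10^4 (MDA-MB-468, MCF-7) or 1×10^4 (PC-3, MV4-11) cells/well. They were exposed 72 h to test compound at 1–625 μM in medium; loaded nanocarrier was dosed by encapsulated conjugate. Read-out was MTT (MV4-11) or SRB (others). Triplicates, 3–5 independent runs; IC50 per run, mean ± SD.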

[7] = SRB, n.a. = not active in the range concentration (5–625 μM)

Row | SMILES | IC50 (A-549; A-549, 72 h, SRB) [µM] | calculated selectivity index SI (A-549) | calculated selectivity index SI (MCF-7) | IC50 (MCF-7; MCF-7, 72 h, SRB) [µM] | calculated selectivity index SI (MDA-MB-468) | IC50 (MDA-MB-468; [7]) [µM] | calculated selectivity index SI (MV4-11) | IC50 (MV4-11; MTT) [µM] | calculated selectivity index SI (PC-3) | IC50 (PC-3; PC3, 72 h, SRB) [µM] | further results
1 | COc1ccc2c(c1)c(CC(=O)O)c(C)n2C(=O)c1ccc(Cl)cc1 [IND, indomethacin, reference compound] |  |  |  |  |  |  |  |  |  |  | IC50 (A-549; Homo sapiens, A549, 72 h): 121 ± 31.6 µM; IC50 (MCF-10A; Homo sapiens, MCF-10A, 72 h): 191 ± 11.4 µM; IC50 (MCF-7; Homo sapiens, MCF7, 72 h): 187 ± 19.4 µM; IC50 (MDA-MB-468; Homo sapiens): 270 ± 56.3 µM; IC50 (MV4-11; Homo sapiens): 204 ± 41.5 µM; IC50 (PC-3; Homo sapiens, PC-3, 72 h): 160 ± 61.5 µM; Biopharmaceutical Classification System (BCS) class [1]: Class II; water solubility ([1]; pH7): 0.1052 mg/mL (≈ 294 µM)
2 | CCCCCCCCCCCCCCCC(=O)OC[C@H](COP(=O)([O-])OCC[N+](C)(C)C)OC(=O)Cc1c(C)n(C(=O)c2ccc(Cl)cc2)c2ccc(OC)cc12 [PA-IND-PC, 1-palmitoyl-2-indomethacinoyl-sn-glycero-3-phosphocholine] | 233 ± 108 | 1.33 | 1.12 | 276 ± 134 | 1.10 | 281 ± 35.9 | 1.16 | 268 ± 34.3 | 1.33 | 233 ± 0.6 | 
3 | COc1ccc2c(c1)c(CC(=O)OC[C@@H](O)COP(=O)([O-])OCC[N+](C)(C)C)c(C)n2C(=O)c1ccc(Cl)cc1 [IND-LPC, 1-indomethacinoyl-2-hydroxy-sn-glycero-3-phosphocholine] | 27.2 ± 4.9 | 0.25 | 0.87 | 7.9 ± 0.7 | 2.56 | 2.7 ± 0.5 | 2.23 | 3.1 ± 0.5 | 0.48 | 14.4 ± 2.9 | effect on cell cycle / cell death (MV4-11 cells [2]): strongly induced cell death; toxicity towards MCF-10A at the active doses (MCF-10A; at 3.1 μM and 2.7 μM): not toxic; caspase-3/7 activation [3]: higher level after 24 h than 72 h; effect on cell cycle / cell death (MDA-MB-468 cells): strongly induces breast cancer cell death; fold lower IC50 than free IND (MDA-MB-468; MDA-MB-468): 100 fold; times more active against MDA-MB-468 than MCF-7 (MDA-MB-468; MDA-MB-468 vs MCF-7): 3 times; caspase-3/7 activation [4]: higher level after 24 h than 72 h; fold lower IC50 than free IND (MV4-11; MV4-11): 66 fold; effect on number of apoptotic (AnV+/PI+) cells (MV4-11 cells [5]): slightly increased
4 | CCCCCCCCCCCCCCCCCC(=O)OC[C@H](COP(=O)([O-])OCC[N+](C)(C)C)OC(=O)Cc1c(C)n(C(=O)c2ccc(Cl)cc2)c2ccc(OC)cc12 [SA-IND-PC, 1-stearoyl-2-indomethacinoyl-sn-glycero-3-phosphocholine] | 243 ± 15.7 | 2.22 | 1.87 | 288 ± 22.2 | 1.87 | 289 ± 12.2 | 1.64 | 329 ± 34.6 | 2.34 | 230 ± 15.8 | 
5 | CCCCCCCC/C=C\CCCCCCCC(=O)OC[C@H](COP(=O)([O-])OCC[N+](C)(C)C)OC(=O)Cc1c(C)n(C(=O)c2ccc(Cl)cc2)c2ccc(OC)cc12 [OA-IND-PC, 1-oleoyl-2-indomethacinoyl-sn-glycero-3-phosphocholine] | 53.8 ± 1.2 | 1.89 | 1.70 | 59.8 ± 2.1 | 1.80 | 56.4 ± 0.6 | 1.80 | 56.3 ± 0.8 | 1.75 | 58 ± 11.9 | effect on cell cycle / cell death (MV4-11 cells [2]): strongly induced cell death; effect on cell cycle / cell death (MDA-MB-468 cells): stopped the cell cycle in the G0/G1 phase, but did not induce cell death; caspase-3/7 activation [4]: strongly increased caspase activity in MV4-11 cells after 72 h; effect on number of apoptotic (AnV+/PI+) cells (MV4-11 cells [5]): slightly increased; IC50 [6]: 33.5 to 67.5 µM
6 | CCCCCCCCCCCCCCCC(=O)O[C@H](COC(=O)Cc1c(C)n(C(=O)c2ccc(Cl)cc2)c2ccc(OC)cc12)COP(=O)([O-])OCC[N+](C)(C)C [IND-PA-PC, 1-indomethacinoyl-2-palmitoyl-sn-glycero-3-phosphocholine] | 423 ± 84.1 |  |  | 424 ± 14.4 |  |  |  | 430 ± 104 |  | 563 ± 75.1 | 
7 | CCCCCCCCCCCCCCCCCC(=O)O[C@H](COC(=O)Cc1c(C)n(C(=O)c2ccc(Cl)cc2)c2ccc(OC)cc12)COP(=O)([O-])OCC[N+](C)(C)C [IND-SA-PC, 1-indomethacinoyl-2-stearoyl-sn-glycero-3-phosphocholine] | 201 ± 23.5 | 1.51 | 1.33 | 230 ± 10.3 | 1.42 | 214 ± 46.1 | 1.90 | 160 ± 59.7 | 1.46 | 209 ± 18.3 | 
